The values that follow come from the RNAGym collection of RNA variant scans (doi:10.1038/nmeth.2970).

B1: NELF-E aptamer (parent)
chain: CCCAACGACUGCCGAGCGAGAUUACGCUUGAGCGCCCCACUGAGGAUGCCCACGGGCGAUUGGGGCACGG

As usually defined, the Kd is the free concentration of one partner at which half of the binding sites on the other are occupied at equilibrium, for simple one-to-one binding.

In this data set the parent is B1. Briefly: HiTS-RAP. Particulars: with NELF-E (Drosophila). The essentials: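 Aptamer DNA templates bearing a T7 promoter and a ter site were sequenced on an Illumina GAIIx flowcell. T7 RNA polymerase then transcribed them in situ, and GST-Tus halted transcription over 30 minutes at 37°C. After a 30-minute room-temperature equilibration with NELF-E-mOrange at 0.064 to 1000 nM in HEPES binding buffer, clusters were imaged, using only the first binding curve. Intensities normalised to sequencing intensity were averaged per sequence and fitted with weighted Hill fits to give Kd, retaining only fits whose variance stayed under 1,000,000.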
CCCAACGACCGCCGAGCGAGAUUACGCUUGAGCGCCCCACUGAGGAUGCCCACGAGCGAUUGGGGCACGG [U10C G55A]: the Kd was determined as 8.56 nM.

With CCCAACGACCGCCGAGCGAGAUUACGCUUGAGCGCCCCACUGAGGAUGCCCACGUGCGAUUGGGGCACGG [U10C G55U], the Kd stood at 9.22 nM. For CCCAACGACCGCCGAGCGAGAUUACGCUUGAGCGCCCCACUGAGGAUGCCCACGGGUGAUUGGGGCACGG [U10C C57U] the value was 4.92 nM; for CCCAACGACAGGCGAGCGAGAUUACGCUUGAGCGCCCCACUGAGGAUGCCCACGGGCGAUUGGGGCACGG [U10A C12G], 6.47 nM; for CCCAACGAUUUCCGAGCGAGAUUACGCUUGAGCGCCCCACUGAGGAUGCCCACGGGCGAUUGGGGCACGG [C9U G11U], 5.56 nM. Under CCCAACGACAGCCGGGCGAGAUUACGCUUGAGCGCCCCACUGAGGAUGCCCACGGGCGAUUGGGGCACGG [U10A A15G] stands 3.62 nM; under CCCAACGAGUGCCGAGCGAGAUAACGCUUGAGCGCCCCACUGAGGAUGCCCACGGGCGAUUGGGGCACGG [C9G U23A], 6.12 nM. For CCCAACGAGUGCCGAGCGAGAUCACGCUUGAGCGCCCCACUGAGGAUGCCCACGGGCGAUUGGGGCACGG [C9G U23C] the value was 4.37 nM.

CCCAACGAGUGCCGAGCGAGAUGACGCUUGAGCGCCCCACUGAGGAUGCCCACGGGCGAUUGGGGCACGG [C9G U23G]: the dissociation constant (Kd) was determined as 5.35 nM. In the case of CCCAACGAUUGCCGAGCGAGAUUACGCUGGAGCGCCCCACUGAGGAUGCCCACGGGCGAUUGGGGCACGG [C9U U29G], the dissociation constant (Kd) was determined as 5.3 nM.

Take CCCAACGACAGCCGAGCGAGAGUACGCUUGAGCGCCCCACUGAGGAUGCCCACGGGCGAUUGGGGCACGG [U10A U22G]: the Kd came to 5.49 nM. For CCCAACGAGUGCCGAGCGAGAUUACGCUUGAGCGCCCCACUGAGGAUGCCCACGGGCGAUAGGGGCACGG [C9G U61A] the value was 35.2 nM. As for CCCAACGAGUGCCGAGCGAGAUUACGCUUGAGCGCCCCACUGAGGAUGCCCACGGGCGAUCGGGGCACGG [C9G U61C], the Kd came out at 89.2 nM. Under CCCAACGACAGCCGAGCGAGAUUACGCUUGAGCGCCCCACUGAGGAUGCCCAUGGGCGAUUGGGGCACGG [U10A C53U] stands 5.03 nM; under CCCAACGAGUGCCGAGCGAGAUUACGCUUGAGCGCCCCACUGAGGAUGCCCACGGGCGACUGGGGCACGG [C9G U60C], 11.4 nM. For CCCAACGAGUGCCGAGCGAGAUUACGCUUGAGCGCCCCACUGAGGAUGCCCACGGGCGAGUGGGGCACGG [C9G U60G] the value was 6.72 nM; for CCCAACGACAGCCGAGCGAGAUGACGCUUGAGCGCCCCACUGAGGAUGCCCACGGGCGAUUGGGGCACGG [U10A U23G], 5.54 nM; for CCCAACGACAGCCGAGCGAGAUCACGCUUGAGCGCCCCACUGAGGAUGCCCACGGGCGAUUGGGGCACGG [U10A U23C], 5.46 nM. For CCCAACGACCGCCGAUCGAGAUUACGCUUGAGCGCCCCACUGAGGAUGCCCACGGGCGAUUGGGGCACGG [U10C G16U] the value was 5.14 nM. On to CCCAACGAUUGCCGAGCGAGAUUACGCUUGAGCGCCCCACUGAGGAUGCCCACGGGCGAUUGGGUCACGG [C9U G65U], for which the dissociation constant (Kd) turned out to be 6.78 nM. Under CCCAACGACAGCCGAGCGAGAUUGCGCUUGAGCGCCCCACUGAGGAUGCCCACGGGCGAUUGGGGCACGG [U10A A24G] stands 5.63 nM; under CCCAACGACCGCCUAGCGAGAUUACGCUUGAGCGCCCCACUGAGGAUGCCCACGGGCGAUUGGGGCACGG [U10C G14U], 4.95 nM. For CCCAACGAUUGCCGAGCGAGAGUACGCUUGAGCGCCCCACUGAGGAUGCCCACGGGCGAUUGGGGCACGG [C9U U22G] the value was 5.55 nM; for CCCAACGAUGGCCGAGCGAGAUUACGCUUGAGCGCCCCACUGAGGAUGCCCACGGGCGAUUGGGGCACGG [C9U U10G], 5.19 nM; for CCCAACGACCGGCGAGCGAGAUUACGCUUGAGCGCCCCACUGAGGAUGCCCACGGGCGAUUGGGGCACGG [U10C C12G], 5.94 nM. For CCCAACGACAGCCGAGCGAGAUUACGCUUGAGCGCCCCGCUGAGGAUGCCCACGGGCGAUUGGGGCACGG [U10A A39G] the value was 11.6 nM.

With CCCAACGAGUGCCGAGCGAGAUUACGCGUGAGCGCCCCACUGAGGAUGCCCACGGGCGAUUGGGGCACGG [C9G U28G], the Kd was found to be 6.8 nM.

For CCCAACGAGUGCCGAGCGAGAUUACGCCUGAGCGCCCCACUGAGGAUGCCCACGGGCGAUUGGGGCACGG [C9G U28C], the Kd is 9.43 nM. For CCCAACGAGUGCCGAGCGAGAUUACGCAUGAGCGCCCCACUGAGGAUGCCCACGGGCGAUUGGGGCACGG [C9G U28A] the value was 5.64 nM; for CCCAACGACAGCCGAGCGAGAUUACGCUUGAGCGCCCCACUGAGGAUGCCCACGGGCGAUUGGGGCGCGG [U10A A67G], 4.3 nM. Under CCCAACGACAGCCGAGCGAGAUUACGCUUGAGCGCCCCACUGAGGAUGCCCACGGGCGAUUGGGGCUCGG [U10A A67U] stands 9.22 nM; under CCCAACGACAGCCGAGCGAGAUUACGCUUGGGCGCCCCACUGAGGAUGCCCACGGGCGAUUGGGGCACGG [U10A A31G], 9.84 nM.

CCCAACGACAGCCGAGCGAGAUUACGCUUGUGCGCCCCACUGAGGAUGCCCACGGGCGAUUGGGGCACGG [U10A A31U]: the dissociation constant Kd stood at 5.78 nM. For CCCAACGACAGCCGAGCGAGAUUACGCUUGAGCGCCCCACUGAGGAUGCCCACGGGUGAUUGGGGCACGG [U10A C57U] the value was 5.96 nM; for CCCAACGAGUGCCGAGCGAGAUUACGCUGGAGCGCCCCACUGAGGAUGCCCACGGGCGAUUGGGGCACGG [C9G U29G], 5.58 nM; for CCCAACGAGUGCCGAGCGAGAUUACGCUAGAGCGCCCCACUGAGGAUGCCCACGGGCGAUUGGGGCACGG [C9G U29A], 6.02 nM. Regarding CCCAACGAGUGCCGAGCGAGAUUACGCUCGAGCGCCCCACUGAGGAUGCCCACGGGCGAUUGGGGCACGG [C9G U29C], the equilibrium dissociation constant (Kd) came to 6.28 nM. For CCCAACGAGUGCCGAGCGAGAUUACGCUUGAGCGCCCCACUGAGGAGGCCCACGGGCGAUUGGGGCACGG [C9G U47G] the value was 5.29 nM.
